What was measured:
[1] = target: T1, Amine oxidase [flavin-containing] A (Homo sapiens, UniProt P21397); experiment: Inhibition of human recombinant MAO-A expressed in baculovirus infected BTI-TN5B1-4 cells using p-tyramine as substrate assessed as reduction in H2O2 production at 100 uM preincubated for 15 mins followed by substrate addition measured after 15 mins by Amplex red dye based fluorescence assay; conditions: 0.25 h
T1 sequence (P21397 whole entry): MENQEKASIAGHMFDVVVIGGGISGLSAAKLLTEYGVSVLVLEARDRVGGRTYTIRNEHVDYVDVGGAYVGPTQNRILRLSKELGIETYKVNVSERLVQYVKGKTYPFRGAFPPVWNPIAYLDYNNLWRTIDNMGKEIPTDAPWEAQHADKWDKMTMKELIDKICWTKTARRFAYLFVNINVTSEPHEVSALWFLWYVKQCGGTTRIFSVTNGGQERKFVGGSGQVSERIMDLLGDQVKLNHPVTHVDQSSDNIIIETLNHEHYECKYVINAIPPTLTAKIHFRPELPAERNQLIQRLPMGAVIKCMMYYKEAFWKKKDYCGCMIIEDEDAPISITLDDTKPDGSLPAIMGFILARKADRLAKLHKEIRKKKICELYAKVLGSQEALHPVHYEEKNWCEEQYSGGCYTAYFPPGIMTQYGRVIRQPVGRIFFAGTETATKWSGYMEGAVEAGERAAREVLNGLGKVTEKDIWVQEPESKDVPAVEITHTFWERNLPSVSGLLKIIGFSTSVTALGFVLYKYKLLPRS
How it was run: (§1)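 Microsomal hMAO-A (1.1 µg protein) or hMAO-B (7.5 µg protein) from baculovirus-infected insect cells was used, with each amount adjusted to an oxidation rate of 165±2 pmol p-tyramine/min. Enzyme and test drug in 0.5M sodium phosphate pH 7.4 were pre-incubated 15 min at 37 °C. The reaction was started with final 200 µM Amplex Red, 1 U/mL HRP and 1 mM p-tyramine. Resorufin fluorescence (ex 545/em 590 nm) was followed for 15 min at 37 °C, background without enzyme was subtracted, and controls received vehicle.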

SH-SY5Y [2] = experiment: Cytotoxicity against human SH-SY5Y cells at 10 uM after 24 hrs by MTT assay; type: cell-based
How it was run: (§2)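 SH-SY5Y neuroblastoma cells were seeded at 1.10⁶/mL and incubated overnight. Compounds in DMSO (1%) were added, with 1% DMSO-treated cells as negative control, for 24 h. MTT solution (5 mg/ml in PBS, 10%) was then added for 2 h at 37 °C, and the crystals were dissolved in DMSO. A540 was read, and viability was taken as % of negative-control absorbance.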

[3] = target: T2, Amine oxidase [flavin-containing] B (Homo sapiens, UniProt P27338); experiment: (§3) Inhibition of human recombinant MAO-B expressed in baculovirus infected BTI-TN5B1-4 cells using p-tyramine as substrate assessed as reduction in H2O2 production at 100 uM preincubated for 15 mins followed by substrate addition measured after 15 mins by Amplex red dye based fluorescence assay; conditions: 0.25 h; how it was run: as §1
T2 sequence (P27338 whole entry): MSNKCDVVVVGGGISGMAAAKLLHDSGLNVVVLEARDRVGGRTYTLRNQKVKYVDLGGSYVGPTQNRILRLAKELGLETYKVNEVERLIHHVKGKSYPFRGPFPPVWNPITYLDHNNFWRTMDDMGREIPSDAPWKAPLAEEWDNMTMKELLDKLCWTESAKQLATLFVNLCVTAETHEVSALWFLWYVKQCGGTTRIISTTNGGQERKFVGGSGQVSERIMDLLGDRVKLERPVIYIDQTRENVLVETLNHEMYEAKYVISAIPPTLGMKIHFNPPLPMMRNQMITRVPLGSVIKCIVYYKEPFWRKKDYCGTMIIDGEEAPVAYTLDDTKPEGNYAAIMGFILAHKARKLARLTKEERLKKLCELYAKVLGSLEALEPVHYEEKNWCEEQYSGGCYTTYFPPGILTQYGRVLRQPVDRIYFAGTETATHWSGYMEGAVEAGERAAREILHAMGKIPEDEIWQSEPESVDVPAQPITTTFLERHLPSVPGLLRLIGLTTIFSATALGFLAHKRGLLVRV

SH-SY5Y [4] = experiment: Cytotoxicity against human SH-SY5Y cells at 20 uM after 24 hrs by MTT assay; type: cell-based; how it was run: as §2
Homo sapiens = organism: Homo sapiens; experiment: Selectivity index, ratio of IC50 for human recombinant MAO-A expressed in baculovirus infected BTI-TN5B1-4 cells to IC50 for human recombinant MAO-B expressed in baculovirus infected BTI-TN5B1-4 cells
How it was run: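 IC50 values for hMAO-A and hMAO-B were obtained in the same p-tyramine/Amplex Red assay (15 min pre-incubation, 37 °C, 15 min fluorescence read). Each IC50 came from linear least-squares regression of % inhibition versus log molar concentration, using 4–6 concentrations giving 20–80% inhibition. Selectivity was taken as IC50(MAO-A)/IC50(MAO-B).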

[5] = target: T2, Amine oxidase [flavin-containing] B; experiment: Inhibition of human recombinant MAO-B expressed in baculovirus infected BTI-TN5B1-4 cells using p-tyramine as substrate assessed as reduction in H2O2 production preincubated for 15 mins followed by substrate addition measured after 15 mins by Amplex red dye based fluorescence assay; type: cell-based
[6] = target: T2, Amine oxidase [flavin-containing] B; experiment: as §3, with “assay relative to control” for “assay”; conditions: 0.25 h

Row | SMILES | inhibition (INH) [1] | inhibition (INH) [3] | IC50 [5] | inhibition at 100 µM [6] | Activity (SH-SY5Y [2]) | Activity (SH-SY5Y [4]) | Ratio IC50 (Homo sapiens)
1 | Cc1cccc2cc(-c3ccc(Cl)nn3)c(=O)oc12 | Not Active |  | 22.7 µM |  | Non-Toxic |  | > 4.4
2 | COc1ccc2cc(-c3ccc(OC)nn3)c(=O)oc2c1 | Not Active |  |  | 45 to 50% | Non-Toxic |  | 
3 | COc1ccc2cc(-c3ccc(Cl)nn3)c(=O)oc2c1 | Not Active |  | 19.2 µM |  | Non-Toxic |  | > 5.2
4 | Cc1ccc2oc(=O)c(-c3ccc(Br)nn3)cc2c1 | Not Active |  | 2.16 µM |  | Non-Toxic |  | > 46.3
5 | COc1ccc2oc(=O)c(-c3ccc(Cl)nn3)cc2c1 | Not Active |  | 8.8 µM |  | Non-Toxic |  | > 11.4
6 | Cc1ccc2oc(=O)c(-c3ccc(Cl)nn3)cc2c1 | Not Active |  | 13.5 µM |  | Non-Toxic |  | > 7.4
7 | COc1ccc(-c2cc3cc(C)ccc3oc2=O)nn1 | Not Active |  | 17.6 µM |  | Non-Toxic |  | > 5.7
8 | COc1ccc(-c2cc3ccc(C)cc3oc2=O)nn1 | Not Active |  | 13.5 µM |  | Non-Toxic |  | > 7.4
9 | COc1ccc2oc(=O)c(-c3ccc(OC)nn3)cc2c1 | Not Active |  | 11.1 µM |  | Non-Toxic |  | > 9
10 | Cc1ccc2cc(-c3ccc(Cl)nn3)c(=O)oc2c1 | Not Active |  | 2.51 µM |  | Non-Toxic |  | > 39.8

More lines, main results first:

Row | inhibition (INH) [1] | inhibition (INH) [3] | IC50 [5] | inhibition at 100 µM [6] | SMILES | Activity (SH-SY5Y [2]) | Activity (SH-SY5Y [4]) | Ratio IC50 (Homo sapiens)
11 | Not Active | Not Active |  |  | COc1ccc(-c2cc3cccc(OC)c3oc2=O)nn1 | Non-Toxic | Toxic | 
12 | Not Active |  | 3.05 µM |  | COc1ccc2cc(-c3ccc(Br)nn3)c(=O)oc2c1 | Non-Toxic |  | > 32.8
13 | Not Active |  | 5.35 µM |  | COc1ccc(-c2cc3cccc(C)c3oc2=O)nn1 | Non-Toxic |  | > 18.7
14 | Not Active |  | 2.64 µM |  | Cc1cccc2cc(-c3ccc(Br)nn3)c(=O)oc12 | Non-Toxic |  | > 37.9
15 | Not Active |  | 30.1 µM |  | COc1cccc2cc(-c3ccc(Cl)nn3)c(=O)oc12 | Non-Toxic |  | > 3.3
16 | Not Active |  | 0.56 µM |  | COc1ccc2oc(=O)c(-c3ccc(Br)nn3)cc2c1 | Non-Toxic |  | > 179
17 | Not Active |  | 12.8 µM |  | COc1cccc2cc(-c3ccc(Br)nn3)c(=O)oc12 | Non-Toxic |  | > 7.8
18 | Not Active |  | 0.75 µM |  | Cc1ccc2cc(-c3ccc(Br)nn3)c(=O)oc2c1 | Non-Toxic |  | > 133

— ChEMBL document CHEMBL4190306, “Synthesis and structure-activity relationship study of novel 3-heteroarylcoumarins based on pyridazine scaffold as selective MAO-B inhibitors” (Eur J Med Chem, 2017)
